Measurements as given in ChEMBL document CHEMBL1140756, “Synthesis and antiviral activity of new dimeric inhibitors against HIV-1” (Bioorg Med Chem, 2008).

Legend:
[1] = Selectivity index, ratio of CC50 for human MT4 cells to EC50 for wild type HIV1; assay type: functional
Method in brief: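 CC50 from mock-infected MT-4 cells, read by MTT in parallel with the antiviral test, divided by EC50 for 50% protection from HIV-1 IIIB cytopathogenicity (MTT, day 4 input, 37 °C). Both values are means of at least two separate experiments.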

[2] = tested on: Human immunodeficiency virus 1; assay: Antiviral activity against HIV1 HTLV-3B; assay type: functional, organism-based; settings: Human immunodeficiency virus 1, HTLV-3B
Method in brief: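 MT-4 cells (1×10^4 per well) in RPMI 1640 with 10% FCS, exposed to serial compound dilutions (DMSO stocks at 100 mM diluted in medium), then infected with HIV-1 IIIB at an input giving complete cytopathogenicity by day 4. Incubated at 37 °C; viability read by MTT. EC50 = dose giving 50% protection; mean of at least two experiments.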

[3] = tested on: Human immunodeficiency virus 1; assay: Antiviral activity against efavirenz-resistant HIV1; assay type: functional, organism-based
Method in brief: (§1)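 Acute infection of MT-4 cells (1×10^4 per well) with NNRTI-resistant HIV-1 stocks (K103N+Y181C A17, Y181C N119, efavirenz-selected K103R+V179D+P225H) titrated in C8166 cells by syncytia scoring. Compounds were serially diluted from 100 mM DMSO stocks. Virus input gave full cytopathogenicity at day 4, 37 °C. Read-out was protection of viability by MTT, or p24 immunoassay.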

[4] = tested on: Human immunodeficiency virus 1; assay: Antiviral activity against HIV1 Y181C mutant; assay type: functional, organism-based; method in brief: as §1
[5] = tested on: Human immunodeficiency virus 1; assay: Antiviral activity against HIV1 K103N/Y181C mutant; assay type: functional, organism-based; method in brief: as §1
MT4 (Homo sapiens) = assay: Cytotoxicity against mock-infected human MT4 cells by MTT assay

SMILES | Ratio CC50/EC50 [1] | EC50 [2] [µM] | EC50 [3] [µM] | EC50 [4] [µM] | EC50 [5] [µM] | CC50 (MT4 (Homo sapiens)) [µM]
C#CCOCn1c(Cc2cc(C)cc(C)c2)c(CC)c(=O)[nH]c1=O | > 33300 | 0.003 | 16 | 0.2 | 1.2 | > 100
CCc1c(Cc2cc(C)cc(C)c2)n(COCc2ccc(C#C[C@@]3(O)CC[C@@H]4[C@H]5CCC6=CC(=O)CC[C@H]6[C@@H]5CC[C@]43CC)cc2)c(=O)[nH]c1=O | >250 | 0.4 | > 100 | 2.8 | > 100 | > 100
CCc1c(Cc2cc(C)cc(C)c2)n(COCC#Cc2ccc(C#CCOCn3c(Cc4cc(C)cc(C)c4)c(CC)c(=O)[nH]c3=O)cc2)c(=O)[nH]c1=O | 30 | 2.8 | > 85 | > 85 | > 85 | 85
CCc1c(Cc2cc(C)cc(C)c2)n(COCc2cn([C@H]3C[C@H](n4cc(C)c(=O)[nH]c4=O)O[C@@H]3CO)nn2)c(=O)[nH]c1=O | >1250 |  | 26 | 8 | 27 | > 100
CC[C@@]12CC[C@H]3C4CCC(=O)C=C4CC[C@@H]3[C@H]1CC[C@]2(O)C#CC#C[C@@]1(O)CC[C@@H]2[C@H]3CCC4=CC(=O)CCC4[C@@H]3CC[C@]21CC (some centres undefined) | 1 | > 28 | > 28 | > 28 | > 28 | 28
CCc1c(Cc2cc(C)cc(C)c2)n(COCC#CC#CCOCn2c(Cc3cc(C)cc(C)c3)c(CC)c(=O)[nH]c2=O)c(=O)[nH]c1=O | 18 | 0.5 | > 9 | > 9 | > 9 | 9
CCc1c(Cc2cc(C)cc(C)c2)n(COCC#Cc2ccc(I)cc2)c(=O)[nH]c1=O | 220 | 0.2 | > 44 | 10 | > 44 | 44
CCc1c(Cc2cc(C)cc(C)c2)n(COCc2ccc(I)cc2)c(=O)[nH]c1=O | 2714 | 0.007 | 0.8 | 0.1 | 0.9 | 19
C#CCOCn1c(Cc2ccccc2C)c(CC)c(=O)[nH]c1=O | 82 | 0.4 | > 33 | > 33 | > 33 | 33
CCc1c(Cc2ccccc2C)n(COCC#CC#CCOCn2c(Cc3ccccc3C)c(CC)c(=O)[nH]c2=O)c(=O)[nH]c1=O | 1 | > 8 | > 8 | > 8 | > 8 | 8
CCc1c(Cc2cc(C)cc(C)c2)n(COCC#Cc2ccc(COCn3c(Cc4cc(C)cc(C)c4)c(CC)c(=O)[nH]c3=O)cc2)c(=O)[nH]c1=O | 53 | 0.3 | > 16 | 4 | > 16 | 16
O=C1Nc2ccc(Cl)cc2[C@@](C#CC2CC2)(C(F)(F)F)O1 [EFAVIRENZ] |  |  |  | 0.008 | 0.3 | 30
CCOCn1c(Cc2ccccc2)c(C(C)C)c(=O)[nH]c1=O [EMIVIRINE] | >3333 | 0.03 | 100 | 20 | > 100 | > 100
